Assay outcomes as filed in PubChem.
A selection: hits, their analogues and other compounds. The true share with any hit is near 3.8%.
KCNQ1 block = inhibitors of human KCNQ1 potassium channel. P51787. CHO-K1 KCNQ1, FluxOR thallium flux fluorescence; hits give high values. B-score at 10 µM. 310,000 compounds, 1.3% hits. AID 2642;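 active = compounds whose thallium flux B-score, printed positive for inhibition, exceeds three library SD while starting fluorescence stays within three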;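 also: channel opened by potassium depolarization with thallium stimulus after 20 min compound exposure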
hERG rescue = shields human hERG channel from block by proarrhythmic agents | Q12809 | CHO-hERG, FluxOR thallium flux, dofetilide IC70 present | activation (rescue from dofetilide block), less the hit threshold, % at 10 µM | 310,000 compounds, 0.51% hits;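 active = activation above the mean of controls blocked by dofetilide plus 5 SD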;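 also: thallium influx through hERG after potassium depolarization seen as dye fluorescence rise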
KCNK3 block = human KCNK3 channel inhibition, primary screen; CHO-KCNK3 thallium flux, FluxOR fluorescence; hits give low values; B-score at 10 µM; 340,000 compounds, 0.84% hits; AID 602410;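 active = B-score under library mean minus 4 SD, starting fluorescence ratio at most library mean plus 5 SD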;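 also: more negative B-score means stronger inhibition of thallium flux through KCNK3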
KCNK9 block = blocks the human KCNK9 two-pore domain potassium channel | Q9NPC2 | HEK293 KCNK9, FluxOR thallium flux fluorescence; hits give low values | B-score at 10 µM | 310,000 compounds, 1.2% hits | AID 488922;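 active = ratio B-score over 3 SD below the library mean, with starting fluorescence within 5 SD of its mean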;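 also: negative B-score means less thallium flux so channel inhibition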
Target sequence (Q9NPC2 whole entry, looked up, the tested form may be a part): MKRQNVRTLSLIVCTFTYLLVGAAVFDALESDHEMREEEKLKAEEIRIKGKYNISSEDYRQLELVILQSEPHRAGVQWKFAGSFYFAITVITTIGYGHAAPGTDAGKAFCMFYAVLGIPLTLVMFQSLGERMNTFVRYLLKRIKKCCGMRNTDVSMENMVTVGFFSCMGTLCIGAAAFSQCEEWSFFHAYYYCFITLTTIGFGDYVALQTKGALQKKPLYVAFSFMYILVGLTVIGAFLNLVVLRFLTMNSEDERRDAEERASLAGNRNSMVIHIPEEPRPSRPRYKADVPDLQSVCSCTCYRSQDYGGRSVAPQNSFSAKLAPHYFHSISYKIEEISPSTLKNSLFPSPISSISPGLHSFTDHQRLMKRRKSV
Kir21 block = inhibitors of mouse Kir2.1 inward-rectifier potassium channel. HEK293-Kir2.1, FluxOR thallium flux fluorescence; hits give low values. AID 1672. P35561. B-score at 10 µM. 310,000 compounds, 0.85% hits;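 active = fluorescence ratio B-score at or below minus 3 SD of library scores, with starting-brightness B-score within 2 SD, cut at about -4.2 in these data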;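 also: channel flux triggered by added potassium and thallium sulfate stimulus; B-score of peak minus minimum fluorescence over baseline after thallium stimulus; more negative B-score means stronger Kir2.1 block with less thallium influx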
KCNQ1 act = potentiates or activates the human KCNQ1 potassium channel; 310,000 compounds, 0.35% hits; P51787; CHO-K1 KCNQ1, thallium flux FluxOR fluorescence; hits give high values; B-score at 10 µM;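 active = fluorescence ratio B-score, a plate-corrected score, at least three library SD, with initial intensity B-score within 5 SD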
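Test system: CHO-K1 cells stably expressing KCNQ1 / Medium: assay buffer / Also added: depolarizing K+/Tl+ stimulus, K2SO4 and Tl2SO4 each 12.5 mM in 5x stock / Incubation: 90 min dye loading and 20 min compound exposure, both at room temperature / Signal: thallium influx via FluxOR fluorescence, kinetic imaging / Evaluation: B score of baseline-normalized fluorescence ratio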
Starred values were filed as active, the others as inactive; i = inactive; · = no result shown.

SMILES | KCNQ1 block | hERG rescue | KCNK3 block | KCNK9 block | Kir21 block | KCNQ1 act
O=C(NCCC(c1ccccc1)c1ccccc1)c1cccs1 | i | -4.3 | i | -6.99* | -3.17 | i
C=CCn1c(SCC(N)=O)nnc1-c1cccc(Br)c1 | i | -6.2 | i | i | -0.5 | i
CCOc1cc2c(cc1/C=C/c1noc(C)c1[N+](=O)[O-])OC(C)C2 (centres undefined) | 7* | -9.2 | i | i | -5.11 | i
COc1ccc(/C(N)=N/OC(=O)c2ccc3c(c2)OCO3)cc1OC | i | 5.9* | i | i | 1.53 | i
CC(=O)c1ccc(S(=O)(=O)N2CCCc3ccccc32)cc1 | i | -3.0 | i | i | -3.14 | i
O=C(/C=C/c1ccccc1Cl)c1ccccc(=O)c1O | i | 16.4* | i | i | -0.96 | 14*
Cc1nc2ccc(C(=O)N3c4ccccc4CC3C)cc2s1 (centres undefined) | i | -10.2 | i | i | -1.04 | i
N#Cc1ccc(/C=N/NC(=O)c2cc(-c3cccs3)nc3ccccc23)cc1 | 6* | -15.1 | i | i | 0.1 | i
Cc1ccc(N/C(N)=N/c2nc3c(c(=O)[nH]2)CCCC3)c(C)c1 | i | 0.9 | i | i | -0.18 | i
CCC1(c2ccc(F)cc2)NC(=O)NC1=O (centres undefined) | i | -7.1 | i | i | 0.02 | i
O=C(CNC(=O)c1ccccc1F)N/N=C/c1cc(Br)ccc1OCc1ccccc1 | i | -14.9 | i | -6.61* | -0.19 | i
O=C(CN1c2cccc3cccc(c23)S1(=O)=O)Nc1ccc(F)c(F)c1F | · | · | -9.35* | · | · | ·
Cc1ccc(C)c(S(=O)(=O)Nc2ccc(O)c3ccccc23)c1 | i | -9.6 | i | i | 0.38 | i
C1CCN(CCCNC2C3CC4CC(C3)CC2C4)C1 (centres undefined) | i | -9.0 | i | i | -10.6* | i
CC(NC(=O)Nc1ccc([N+](=O)[O-])cc1)C(c1ccccc1)N1CCOCC1 (centres undefined) | i | -11.9 | i | i | -0.05 | i
CCCCCCCCCCCCCCCC[N+](C)(C)Cc1ccc(F)cc1 | · | · | i | · | · | ·
CCOC(=O)/C(=C/c1ccc(OC(=O)c2ccccc2)cc1)C(C)=O | i | -16.7 | i | i | -9.41* | i
COc1ccc(S(=O)(=O)N2CCCC2C(=O)Nc2nnc(-c3cccnc3)s2)cc1 (centres undefined) | i | 7.5* | i | i | 0.57 | i
CCCCOc1ccc(C(=O)Nc2ccc(S(=O)(=O)Nc3cc(C)on3)cc2)cc1OC | i | 4.9* | i | i | 0.65 | i
O=C(Nc1nc2n(n1)C(c1ccccc1)CC(c1ccc(Cl)cc1)N2)c1ccco1 (centres undefined) | i | -4.2 | i | -6.95* | -0.04 | i
C[n+]1ccc(/C=C/c2c[nH]c3ccc(F)cc23)cc1 | 11* | -18.0 | i | -6.69* | -6.72 | i
O=Cc1s/c(=N\S(=O)(=O)c2ccccc2)n(CCCCl)c1Cl | i | 7.4* | i | i | -0.82 | i
CCc1ccc(N=C2NC(=O)/C(=C/c3ccc(OCC(=O)O)cc3)S2)cc1 | i | -8.4 | i | i | 2.05 | i
CC1CCC(C(C)C)C(=O)/C1=C/c1ccc(N)cc1 (centres undefined) | i | -7.1 | i | i | -0.02 | i
CCC(c1nnnn1C(C)(C)C)N(Cc1ccco1)Cc1cc2cccc(C)c2[nH]c1=O (centres undefined) | i | -5.4 | i | i | -0.39 | i
SMILES | KCNQ1 block | hERG rescue | KCNK3 block | KCNK9 block | Kir21 block | KCNQ1 act
Cc1cc(Nc2cc(Cl)nc(Sc3ccc(NC(=O)C4CC4)cc3)n2)n[nH]1 | i | -12.1 | i | i | 1.11 | i
Cc1ccc(/C=N/Nc2cc(C)nc(NCc3ccccc3)n2)cc1 | i | -7.5 | i | i | -0.3 | i
CCN(c1ccc(NC(=O)c2ccc(Cl)nc2)cc1)C(C)C | i | 5.9* | i | i | 1.14 | i
O=C(CSc1c2c(nc3cc(Cl)ccc13)CCCC2)NCc1ccco1 | i | -20.8 | i | i | -6.45* | i
Cc1ccc(-c2csc3nc[nH]c(=S)c23)cc1C | i | 55.9* | i | i | 0.15 | 24*
Cc1ccccc1NCN1C(=O)C2CCC(C)(C1=O)C2(C)C (centres undefined) | i | -7.0 | i | i | -0.39 | i
CCC(=O)Nc1ccccc1C(=O)OC(c1ccccc1)c1ccccc1 | i | -12.3 | i | i | -0.51 | i
O=[N+]([O-])c1ccc(N2CCCCCC2)c([N+](=O)[O-])c1 | i | -15.8 | i | i | -0.89 | i
CC(C)CNC(=O)c1ccccc1NC(=O)c1ccc(CSc2ccccc2)cc1 | 7* | -17.5 | i | i | -0.07 | i
O=C(COc1ccc(C(=O)c2ccccc2)cc1)Nc1cccnc1 | i | 16.1* | i | i | 0.53 | i
O=[N+]([O-])c1ccc2nc(-c3ccc(OC(F)F)cc3)cn2c1 | i | -14.7 | i | i | -1.35 | i
CN(C(=O)COC(=O)CSc1cc(Cl)ccc1Cl)c1c(N)n(Cc2ccccc2)c(=O)[nH]c1=O | i | -0.8 | i | i | 0.25 | i
Cc1cc(C)[n+](Cc2ccccc2)cc1C(N)=O | i | -12.1 | i | i | -0.89 | i
CC(=O)c1c(C)[nH]c(C(=O)N2CCN(c3ccccn3)CC2)c1C | i | -11.7 | i | i | 0.94 | i
COc1ccc(CNC(=O)c2csc(Cc3ccc(OC)cc3)n2)cc1 | i | 0.7 | i | i | -11* | i
CCOc1ccc(NC(=O)COC(=O)c2cc(C)oc2C)cc1 | · | · | i | · | · | ·
COc1ccc(-c2oc(NC(=O)CCl)c(C#N)c2-c2ccc(OC)cc2)cc1 | i | -3.4 | i | i | -0.02 | i
C=CCc1ccc(OCCOc2cccc3cccnc23)c(OC)c1 | i | -7.8 | i | i | -0.99 | i
Cc1cc(C)n(C(C[N+](=O)[O-])c2ccc(Cl)cc2)n1 (centres undefined) | i | -13.6 | i | i | -5.22* | i
CCOC(=O)/C(=C\c1ccccc1)NC(=O)c1ccccc1 | i | -8.9 | i | i | -1.64 | i
Cc1ccc(-c2csc(/C(C#N)=C(\O)CCl)n2)cc1 | 6* | -19.9 | i | i | 1.66 | i
